Drawing on ChEMBL document CHEMBL4513216, “Probing the Open Global Health Chemical Diversity Library for Multistage-Active Starting Points for Next-Generation Antimalarials” (ACS Infect Dis, 2020), this text covers cytotoxicity for 39 compounds.

The series is described as follows: Toxicity liver stage against HepG2, at 10uM. The settings on record: human, HepG2-A16-CD81EGFP cells; read-out: INHIBITION
The class given is cell-based. Details: test concentration 10 uM, cell line HepG2-A16-CD81EGFP. In outline: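 Uninfected HepG2-A16-CD81EGFP cells, 3 × 10^3 per well, 1536-well, plated on prespotted compound at 10 μM final, parasite-free screening media added to match infected plates; puromycin 10 μM positive, DMSO 0.5% negative; run in parallel with 48 h PbLuc assay at 37 °C, 5% CO2; viability by CellTiter-Glo luminescence, normalized to controls.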
Take `CCN1CCOC(CNCc2csc(C)n2)C1` (centres undefined): the cytotoxicity at 10 µM is -5.13%. As for `CC(C)c1nnc2n1CCN(CCC(=O)Nc1sccc1C#N)C2`, the cytotoxicity at 10 µM was -25.8%.

As to `CC(C)c1cc(C(F)(F)F)n2nc(CCC(=O)O)nc2n1`, the cytotoxicity at 10 µM is 5.97%. In the case of `Cc1nn(Cc2ccc(C(=O)NCCCN3CCOCC3)o2)c(C)c1Cl`, the cytotoxicity at 10 µM is -5.47%. With `O=C(NCC1CCOC1)Nc1ccc(Oc2ccc(F)cc2)nc1` (centres undefined), the cytotoxicity at 10 µM was -13.7%. Take `COc1ncccc1-c1ncccc1NC(=O)C(C)C`: the cytotoxicity at 10 µM is 3.78%.

Take `CN(CC(=O)Nc1ccc(Br)cn1)C(=O)Cc1ccc(O)cc1`: the cytotoxicity at 10 µM is -0.0241%. `CC(C)c1cc(C2CCCN2C(=O)CN2C(=O)CCNC2=O)no1` (centres undefined): the cytotoxicity at 10 µM is 18.8%.

Take `Cc1nc(C(C)C)sc1C(=O)N1CCC(C(N)=O)CC1`: the cytotoxicity at 10 µM was found to be 1.68%. Regarding `c1cnc(C2CCCN(Cc3ccsc3)C2)cn1` (centres undefined), the cytotoxicity at 10 µM was -5.67%.

`COc1cc(S(=O)(=O)N2CCc3ccc(Cl)cc32)cc(C(=O)O)c1OC`: the cytotoxicity at 10 µM is -1.34%.

Take `Cc1cc(C2CCCN2C(=O)Cn2c(C)cc(=O)c3ccccc32)on1` (centres undefined): the cytotoxicity at 10 µM was -9.02%. As to `O=c1[nH]ncc(NCCOc2ccc3c(c2)CCC3)c1Cl`, the cytotoxicity at 10 µM is 34.5%. `CSCC(=O)N1CCOC(c2nc(C(C)(C)C)n[nH]2)C1` (centres undefined): the cytotoxicity at 10 µM was -9.58%.

Take `O=C(C1CCC1)N1CCC2(COCc3cnc(-c4cccnc4)nc32)C1` (centres undefined): the cytotoxicity at 10 µM came to 3.5%.

As to `Cc1ccc(CN2Cc3nnn(C)c3C(COCc3ccccc3)C2)o1` (centres undefined), the cytotoxicity at 10 µM was determined as 5.44%. The same measure for `CC(C)C(=O)NC1CCCN(C(=O)c2ccc(O)c(Cl)c2)C1` (centres undefined): -6.04%. With `COc1cccc(C(=O)N2CCc3nc(C4CCCN4)ncc3C2)c1` (centres undefined), the cytotoxicity at 10 µM is -7.28%. The same measure for `CSCC(=O)N1CCCC(n2ccnc2C(C)C)C1` (centres undefined): -18.2%. Regarding `O=C(NCC[S+]([O-])c1ccccc1)NCC(F)(F)F` (centres undefined), the cytotoxicity at 10 µM is -1.09%. The same measure for `c1cnnc(N2CCCC2CNCc2nc(-c3ccsc3)no2)c1` (centres undefined): -7.7%; for `COCCN(C)C1COC2(CCN(Cc3cccc(F)c3)CC2)C1` (centres undefined): -79.3%. For `COc1ccc(-c2nnsc2C(=O)N2CCC(C(N)=O)CC2)cc1`, the cytotoxicity at 10 µM is -1.7%. As to `Clc1ccc2c(c1)C=C(CNC1CCc3ncnn3C1)CO2` (centres undefined), the cytotoxicity at 10 µM was -1.19%.

On to `Cc1nccn1-c1cc(CNC(=O)NCC2CCCO2)ccn1` (centres undefined), for which the cytotoxicity at 10 µM was -7.9%.

For the compound `CCc1ncc(C(=O)N(C)CC2Cc3ccccc3O2)cn1` (centres undefined), the cytotoxicity at 10 µM is -0.734%. As to `O=C(N1CCCC1)N1C[C@@H]2CN(Cc3ccoc3)CCO[C@@H]2C1`, the cytotoxicity at 10 µM is -76.7%.

On to `Cc1cc(N2CCC(CC(N)=O)CC2)nc(-c2ccncc2)n1`, for which the cytotoxicity at 10 µM was -7.22%.

For the compound `CO[C@@H]1CCN(S(=O)(=O)c2cccs2)[C@H]1Cc1ccccc1`, the cytotoxicity at 10 µM is -78%. In the case of `O=C(NCCO)C1(CC2CC(c3ccc(F)cc3)=NO2)CCOCC1` (centres undefined), the cytotoxicity at 10 µM is -2.55%. Regarding `O=S(=O)(c1cccs1)N1CCC(c2nc(-c3cccs3)no2)CC1`, the cytotoxicity at 10 µM was 6.14%. For `Cc1occc1C(=O)N1CCC(C(O)c2ccc(Cl)cc2)CC1` (centres undefined), the cytotoxicity at 10 µM is -0.342%. The same measure for `O=C(NCC1CC1)C1CSCN1S(=O)(=O)c1cccc(F)c1` (centres undefined): -14.3%; for `Cc1c(C(=O)N2CCN(C)CC2)n(C)c2ccc(Cl)cc12`: -2.46%; for `Cc1cnc(N2CCC3(CCN(CC4CCCC4)C3=O)CC2)nc1`: -6.54%. As to `CCN(Cc1noc(C)n1)C(=O)CCn1c(C)cc2ccccc21`, the cytotoxicity at 10 µM is -3.97%.

Take `CN(C(=O)c1ccco1)C1CCC(NC(=O)OC(C)(C)C)CC1` (centres undefined): the cytotoxicity at 10 µM is 8.12%. The same measure for `COc1ccc(F)cc1CSCC(=O)N(CCC#N)CCC#N`: 0.0531%; for `O=C(NCc1ccccc1F)C1=NOC2(CCNC2)C1` (centres undefined): 3.23%.
